# Test results taken from the RNAGym collection of RNA variant scans (doi:10.1038/s41586-018-0170-7).
# B1: tRNA (parent)
# chain: GUUCCGUUGGCGUAAUGGUAACGCGUCUCCCUCCUAAGGAGAAGACUGCGGGUUCGAGUCCCGUACGGAACG
# Variants of: B1
# Assay: yeast fitness, log relative to wild type (ln ratio); higher = fitter; tRNA-Arg(CCU), competitive growth, 37 C, 1 M NaCl
# Method in brief: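 Two independent transformations put a combinatorial tRNA-Arg(CCU) variant library on a HIS3 centromeric plasmid into BY4742 lacking the chromosomal gene. Pools were grown in SC-HIS at 30 °C for 4 generations, then in SC-HIS 1M NaCl at 37 °C for ~6.5 generations (~26.5 h), with three outputs taken per input. Fitness compares a genotype's generations with the wild type's as a natural log ratio. Those generations are OD-scaled log2 output/input frequencies, inverse-variance weighted across replicates, from 125 bp paired-end Illumina counts.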
row,Variant,yeast fitness (ln)
1,U2C G6U C27U C46U C66A A69G A70G,-0.035
2,U2C G6U A43C C66A A70G,-0.0246
3,U2C G6U A43C C66A A70U,-0.168
4,U2C G6U C27U A43C A70U,-0.2
5,U2C G6U C27U A43C A70G,-0.18
6,U2C G6U C27U A43C C46U A70U C71U,-0.182
7,U2C G6U C27U C46U C66U A69G C71U,-0.397
8,U2G,-0.0125
9,U2C G6U C46U C66A A70U C71U,-0.121
10,U2C G6U C27U C46U C66A A70G,-0.0216
11,U2C G6U C27U C46U C66A A70U,-0.29
12,U2C G6U C46U C66A A70U,0.000469
13,U2C G6U C46U C66A A70G,-0.013
14,U2C G6U A43C C46U A70U,-0.061
15,U2C G6U A43C C46U A70G,-0.113
16,U2C G6U C27U A43C C46U A69G A70G C71U,-0.188
17,U2C G6U C27U A43C C71U,-0.23
18,U2C G6U C27U C46U C71U,-0.235
19,U2G A43C C46U,-0.0426
20,U2C G6U C27U A43C C46U C66U A69G A70U C71U,-0.391
21,U2C G6U C27U C66A,-0.24

row,Variant,yeast fitness (ln)
1,U2C G6U C27U C66U,-0.0859
2,U2C G6U C46U C66A C71U,-0.211
3,U2C G6U C46U A70U C71U,-0.0786
4,U2C G6A C46U A69G A70G C71U,-0.145
5,U2C G6U A43C A70G,-0.188
6,U2C G6U A43C A70U,-0.118
7,U2C G6U C27U A43C C66U A69G A70G,-0.426
8,U2G A43C A70U C71U,-0.0697
9,U2C G6U C27U A43C C46U A69G A70U,-0.126
10,U2C G6U C27U A43C C46U A69G A70G,-0.227
11,U2C G6U C27U A43C C46U C66U A70U C71U,-0.317
12,U2C G6A C66U,0.00772
13,U2C G6A C46U C66U A70G C71U,-0.00476
14,U2C G6U C46U A69G C71U,-0.0672
15,U2C G6U C27U A43C C46U A70G,-0.204
16,U2C G6U C27U A43C C46U A70U,-0.151
17,U2G A43C C46U A69G C71U,-0.107
18,U2G A43C A70G,-0.182
19,U2G A43C A70U,-0.00614
20,U2C G6U A43C C66U A70G,-0.279
21,U2C G6U A43C C66U A70U,-0.194

row,Variant,yeast fitness (ln)
1,U2G A43C A69G C71U,-0.163
2,U2G A43C C46U C66A A69G A70G C71U,-0.21
3,U2C G6U A43C C46U C66U A69G A70G,-0.262
4,U2C G6U A43C C46U C66U A69G A70U,-0.211
5,U2C G6A C46U A69G C71U,-0.107
6,U2C G6U C27U C46U C66U A69G A70U C71U,-0.546
7,U2C G6U A43C C66U,-0.161
8,U2C G6U A43C C66A,-0.135
9,U2C G6U C27U A43C C66A A70G,-0.0266
10,U2C G6U C27U A43C C66A A70U,-0.167
11,U2C G6U A43C C46U C71U,-0.125
12,U2C G6U C66A A70U C71U,-0.105
13,U2C G6U C46U A70U,-0.0445
14,U2C G6U C46U A70G,-0.0195
15,U2C G6A C66A A69G A70G C71U,-0.139
16,U2C G6A C46U C66U C71U,-0.164
17,U2C G6U C66U C71U,-0.139
18,U2C G6A C66U A69G A70G C71U,-0.0248
19,U2C G6U A69G A70G C71U,-0.325
20,U2C G6U C27U C46U A69G A70U C71U,-0.334
21,U2C G6U C46U A69G A70U C71U,-0.216

row,Variant,yeast fitness (ln)
1,U2G A43C A69G A70U C71U,-0.382
2,U2C G6U A69G A70U C71U,-0.231
3,U2C G6U C66U A69G A70U C71U,-0.468
4,U2C G6U A43C C46U C66U A70G C71U,-0.352
5,U2C G6U A43C C66U A69G A70G,-0.31
6,U2C G6U A43C C66U A69G A70U,-0.231
7,U2C G6U C27U C46U C66A A69G A70G C71U,-0.0348
8,U2C G6U A43C A70G C71U,-0.185
9,U2C G6A C66U A70U C71U,-0.172
10,U2C G6U C46U C66U A69G A70G,-0.066
11,U2C G6U C46U C66U A69G A70U,-0.0758
12,U2C G6U C27U A43C C66A C71U,-0.176
13,U2C G6U A43C C46U C66A A70U,-0.21
14,U2C G6U A43C C46U C66A A70G,0.0031
15,U2C G6U C27U C71U,-0.147
16,U2G A43C C46U C66A,-0.101
17,U2C G6U A43C C66A A69G A70U C71U,-0.321
18,U2C G6U A43C C66U A69G A70U C71U,-0.479
19,U2C G6U A43C C66U A69G C71U,-0.454
20,U2C G6A C66A A70G C71U,-0.286
21,U2C G6U A43C C46U C66A A69G A70G C71U,-0.00753
